{"source": "ChEMBL document CHEMBL3751740", "about": "“New MKLP-2 inhibitors in the paprotrain series: Design, synthesis and biological evaluations” (Bioorg Med Chem, 2016)", "key": {"[1]": {"target": "T1, Kinesin-like protein KIF23 (Homo sapiens) (UniProt Q02241)", "T1 sequence (whole entry)": "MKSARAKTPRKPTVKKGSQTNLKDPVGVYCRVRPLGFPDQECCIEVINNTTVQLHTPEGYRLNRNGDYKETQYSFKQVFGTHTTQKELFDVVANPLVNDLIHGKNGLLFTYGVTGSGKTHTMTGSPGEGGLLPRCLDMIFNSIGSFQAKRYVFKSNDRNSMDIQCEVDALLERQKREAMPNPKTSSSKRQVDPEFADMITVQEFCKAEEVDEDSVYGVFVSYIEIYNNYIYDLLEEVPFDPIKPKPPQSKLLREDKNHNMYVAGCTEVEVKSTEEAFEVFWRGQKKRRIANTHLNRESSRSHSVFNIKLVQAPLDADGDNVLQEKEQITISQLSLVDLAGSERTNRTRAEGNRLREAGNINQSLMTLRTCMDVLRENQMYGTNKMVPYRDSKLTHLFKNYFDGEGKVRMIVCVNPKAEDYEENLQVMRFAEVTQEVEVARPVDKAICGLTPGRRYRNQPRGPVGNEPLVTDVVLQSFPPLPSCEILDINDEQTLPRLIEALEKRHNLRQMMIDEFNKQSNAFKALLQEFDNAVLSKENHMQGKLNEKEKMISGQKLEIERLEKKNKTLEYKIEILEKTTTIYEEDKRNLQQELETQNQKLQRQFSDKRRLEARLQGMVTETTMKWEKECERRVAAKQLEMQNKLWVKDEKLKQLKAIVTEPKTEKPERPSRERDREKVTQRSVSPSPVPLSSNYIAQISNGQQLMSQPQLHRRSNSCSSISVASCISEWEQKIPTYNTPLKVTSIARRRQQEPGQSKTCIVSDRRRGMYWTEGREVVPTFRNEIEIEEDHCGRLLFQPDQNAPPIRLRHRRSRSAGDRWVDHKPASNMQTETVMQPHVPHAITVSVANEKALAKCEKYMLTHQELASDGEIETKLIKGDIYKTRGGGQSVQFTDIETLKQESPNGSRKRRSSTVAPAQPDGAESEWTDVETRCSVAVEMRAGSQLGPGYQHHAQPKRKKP", "assay": "Inhibition of porcine brain microtubule-stimulated human recombinant GST-tagged MKLP1 ATPase activity at 1 mM by microplate reader in presence of Mg2+ ATP relative to control", "summary_of_the_method": "(§1)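 Motor domain at 15 µM final, in 7.5 mM PIPES-NaOH pH 7.0 with […], 10 µM Taxol, ELIPA 1 and 2 reagents and 1.25 mg/mL microtubules. AMP-PNP, a slowly hydrolysable ATP analog and general ATPase inhibitor, tested at 1 mM. Reaction started with 1 mM Mg2+ATP at 22 °C and read kinetically at 360 nm. Run in triplicate.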"}, "[2]": {"target": "T2, Kinesin-1 heavy chain (Homo sapiens) (UniProt P33176)", "T2 sequence (whole entry)": "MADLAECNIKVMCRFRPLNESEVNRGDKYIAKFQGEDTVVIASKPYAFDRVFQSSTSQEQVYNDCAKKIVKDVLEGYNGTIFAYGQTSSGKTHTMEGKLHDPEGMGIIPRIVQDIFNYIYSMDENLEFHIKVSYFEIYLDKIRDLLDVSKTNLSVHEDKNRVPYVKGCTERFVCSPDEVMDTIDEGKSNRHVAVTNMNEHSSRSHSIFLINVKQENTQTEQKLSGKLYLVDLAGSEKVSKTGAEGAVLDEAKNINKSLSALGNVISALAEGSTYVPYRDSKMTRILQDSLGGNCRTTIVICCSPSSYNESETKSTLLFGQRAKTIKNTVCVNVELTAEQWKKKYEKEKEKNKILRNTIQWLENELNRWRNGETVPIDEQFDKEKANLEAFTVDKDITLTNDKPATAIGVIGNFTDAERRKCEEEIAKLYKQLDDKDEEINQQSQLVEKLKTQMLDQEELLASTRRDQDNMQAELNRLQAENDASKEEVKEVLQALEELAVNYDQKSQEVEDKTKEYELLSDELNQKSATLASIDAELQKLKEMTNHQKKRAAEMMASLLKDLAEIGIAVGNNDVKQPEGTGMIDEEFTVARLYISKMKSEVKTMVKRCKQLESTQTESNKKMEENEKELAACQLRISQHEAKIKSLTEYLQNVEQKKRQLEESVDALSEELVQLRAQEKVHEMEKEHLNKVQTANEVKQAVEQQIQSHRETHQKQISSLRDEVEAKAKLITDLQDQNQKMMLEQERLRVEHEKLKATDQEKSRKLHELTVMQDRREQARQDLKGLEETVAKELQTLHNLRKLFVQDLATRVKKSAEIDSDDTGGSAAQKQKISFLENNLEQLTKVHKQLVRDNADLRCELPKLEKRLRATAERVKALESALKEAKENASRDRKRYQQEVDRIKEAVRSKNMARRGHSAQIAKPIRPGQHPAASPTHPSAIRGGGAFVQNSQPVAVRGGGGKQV", "assay": "Inhibition of porcine brain microtubule-stimulated human recombinant GST-tagged Kif5B ATPase activity at 1 mM by microplate reader in presence of Mg2+ ATP relative to control", "summary_of_the_method": "as §1"}}}
{"compound": "Nc1ncnc2c1ncn2[C@@H]1O[C@H](COP(=O)(O)OP(=O)(O)NP(=O)(O)O)[C@@H](O)[C@H]1O", "values": [{"measurement": "inhibition", "setting": "[1]", "value": "> 30", "unit": "%"}, {"measurement": "inhibition", "setting": "[2]", "value": "> 30", "unit": "%"}]}
